Key:
[1] = Metabolic stability in swine brain homogenate; format: in vitro ADME; settings: 10 μM, 0-60 min
[2] = Metabolic stability in swine plasma; format: in vitro ADME; settings: 60 min incubation in swine plasma
[3] = nonhuman primate, systemic administration; cited from earlier work
[4] = Metabolic stability in mouse plasma; format: in vitro ADME; settings: representative chromatogram (Figure S1)
[5] = Overt toxicity observation in mice during 14 treatment; format: in vivo, mouse; settings: 1 mg/kg, ip, qod over infection period and testing
EcoHIV-infected mice = assay: Radial arm water maze in EcoHIV-infected mice; format: in vivo, mouse; settings: control for visual or motor function; 1 mg/kg, ip, qod
Summary of the method: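 Male C57BL/6J mice, 5 weeks old, randomized (n = 8/group) to drug or saline starting 1 day before ip EcoHIV (2 × 106 pg p24) or sham PBS inoculation. Dosing continued through 30-day infection and testing. From day 30 p.i., six-lane opaque-water RAWM with visual cues. After hidden-platform trials, latency to a visible platform measured in the same context.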

EcoHIV = EcoHIV viral load in spleen and brain by qPCR; format: in vivo, mouse; settings: EcoHIV-infected mice, 1 mg/kg, ip, qod

SMILES: CC(C)OC(=O)[C@H](CCC(=O)C=[N+]=[N-])NC(=O)OC(OC(=O)C(C)(C)C)C(C)C (mixture of isomers) [Compound 13c, Isopropyl 6-Diazo-2-(((2-methyl-1-(pivaloyloxy)propoxy)-carbonyl)amino)-5-oxohexanoate]
- Metabolic lability in swine brain homogenate (in words) [1]: readily biotransformed

SMILES: CC(C)OC(=O)[C@H](CCC(=O)C=[N+]=[N-])NC(=O)OCOC(=O)C(C)(C)C [Compound 13a, Isopropyl 6-Diazo-5-oxo-2-((((pivaloyloxy)methoxy)-carbonyl)amino)hexanoate]
- Stability in swine plasma (in words) [2]: labile

SMILES: CC(C)OC(=O)[C@H](CCC(=O)C=[N+]=[N-])NC(=O)O[C@H](C)OC(=O)C(C)(C)C [Compound 13b, Isopropyl 6-Diazo-5-oxo-2-(((1-(pivaloyloxy)ethoxy)-carbonyl)amino)hexanoate]
- Metabolic lability in swine brain homogenate (in words) [1]: moderately labile
- Enhancement in the CSF-to-plasma ratio of 14 exposure relative to equimolar 14 [3]: about 10 fold

SMILES: CC(C)OC(=O)[C@H](CCC(=O)C=[N+]=[N-])NC(=O)OC(OC(=O)C(C)(C)C)c1ccccc1 (some centres unmarked) [Compound 13d, Isopropyl 6-Diazo-5-oxo-2-(((phenyl(pivaloyloxy)methoxy)-carbonyl)amino)hexanoate]
- Metabolic lability in swine brain homogenate (in words) [1]: readily biotransformed
- Time to complete conversion to 14 in mouse plasma [4]: ≤ 10 min

SMILES: CC(C)OC(=O)[C@H](CCC(=O)C=[N+]=[N-])NC(=O)OC(C)(C)OC(=O)C(C)(C)C [Compound 13e, Isopropyl 6-Diazo-5-oxo-2-((((2-(pivaloyloxy)propan-2-yl)-oxy)carbonyl)amino)hexanoate]
- Metabolic lability in swine brain homogenate (in words) [1]: mostly stable

SMILES: [N-]=[N+]=CC(=O)CC[C@H](N)C(=O)O [Compound 14, 6-diazo-5-oxo-L-norleucine]
- Overt signs of toxicity (diarrhea, weight loss) [5]: no mice exhibited overt signs of toxicity
- RAWM escape latency to a visible platform (EcoHIV-infected mice): no effect
- EcoHIV viral load in the brain (EcoHIV): no effect
- EcoHIV viral load in the spleen (DNA copies) (EcoHIV; p = 0.022): slight increase

— paper PMC5795620 (Journal of medicinal chemistry, 2017)
